Screening results (PubChem BioAssay)
MC4R ag barr – activates human MC4R beta-arrestin recruitment | P32245 | U2OS MC4R beta-arrestin complementation, luminescence; percent of melanotan II response, DMSO zero | activation, % at 8.9 µM | actives 0.98% (n = 360,000) | AID 540308;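 active means activation above a per-plate cutoff, the mean activation of sample wells on that plate plus 3 SD, cut at about 8% in these data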
Target sequence (P32245 whole entry, looked up): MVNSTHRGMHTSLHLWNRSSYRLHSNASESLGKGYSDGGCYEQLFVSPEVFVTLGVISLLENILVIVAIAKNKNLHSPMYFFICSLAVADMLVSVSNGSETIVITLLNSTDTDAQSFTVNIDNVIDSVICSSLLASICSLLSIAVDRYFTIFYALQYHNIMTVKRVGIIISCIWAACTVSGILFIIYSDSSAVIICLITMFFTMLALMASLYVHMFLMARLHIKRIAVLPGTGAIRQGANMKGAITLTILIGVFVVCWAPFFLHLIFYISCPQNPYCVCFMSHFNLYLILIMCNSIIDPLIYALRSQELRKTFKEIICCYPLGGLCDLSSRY
MC4R antag cAMP – blocks human MC4R cAMP signaling; P32245; MC4R-expressing cells, MTII-stimulated cAMP, LANCE TR-FRET; actives 0.48% (n = 360,000); inhibition, % at 6.5 µM;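 active means inhibition above its plate's cutoff, the mean of tested wells on that plate plus 3 SD, cut at about 29% in these data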;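 further: 0% = Melanotan II alone and 100% = Melanotan II plus saturating MCL0020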
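Assay system: U2OS cells stably expressing human melanocortin 4 receptor (MC4R) / Dosing: 6.5 µM / Timing: compound 30 min, challenge 1 h, detection 1 h / Measured by: Eu-cAMP/anti-cAMP TR-FRET, emission 671 nm / Replicates: singlicate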
MsrA inhibitor – inhibits bovine methionine sulfoxide reductase A | purified bovine MsrA, absorbance read-out | inhibition, % at 15.5 µM | actives 0.75% (n = 360,000) | AID 651718; in the data active means inhibition above about 4.5%;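 further: 0% = vehicle wells with enzyme and 100% = reference inhibitor wells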
MsrA act – bovine methionine sulfoxide reductase A activation | activation, % at 10.6 µM | AID 602163 | actives 0.3% (n = 360,000) | purified bovine MsrA, absorbance read-out; in the data active means activation above about 7.5%;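 further: 0% = vehicle and 100% = reference activator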
MC4R barr conf – human MC4R beta-arrestin agonism confirmation; shares compounds with MC4R ag barr; activation, % at 8.9 µM; U2OS MC4R beta-arrestin recruitment, luminescence; scaled DMSO 0%, Melanotan II 100%; actives 31% (n = 2,400);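 active means mean activation across replicates above the hit cutoff set in the earlier primary screen, cut at about 8% in these data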
MOR DOR agonist – activates mu-delta opioid heterodimer, MC4R agonist counter-screen | shares compounds with MC4R ag barr | actives 5.8% (n = 2,400) | U2OS PathHunter beta-arrestin, beta-gal luminescence; percent of deltorphin B response, DMSO zero | activation, % at 9.2 µM | AID 602194;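 active means mean activation across replicates exceeds the hit threshold derived in the earlier primary screen, cut at about 18% in these data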;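 further: 100% = deltorphin B at 0.9 µM final and 0% = DMSO alone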
Active calls of the source: *; . = not tested or not shown. Only some compounds are listed: those with a hit (about 2.3% of all), similar ones and a draw of the others.

SMILES	MC4R ag barr	MC4R antag cAMP	MsrA inhibitor	MsrA act	MC4R barr conf	MOR DOR agonist
Cc1n[nH]c(C)c1CCNC(=O)C1CCC(=O)N(Cc2ccccc2F)C1 (stereo unspecified)	-3	7	0	-1	.	.
Clc1ccc(Cl)c(OCCCCNCc2ccccc2)c1	10*	-2	-1	-13	16*	11
COc1ccc(C)cc1NC(=O)COC(=O)c1ccc2c(c1)OCO2	13*	3	1	-12	-4	3
O=C(Nc1nnc(COc2ccccc2F)s1)Nc1ccccc1F	12*	16	0	-3	6	10
O=C(NC(=S)NCCC1=CCCCC1)c1ccco1	10*	10	0	-3	-1	7
Cc1nc2c3ccccc3nc(SCC(=O)c3ccc(Cl)cc3)n2n1	11*	-1	-1	-5	14*	5
O=C1c2cccnc2C(=O)N1Cc1ccc(S(=O)(=O)N2CCN(c3ccc(Cl)cc3)CC2)cc1	11*	4	1	0	3	3
Cc1cc(OC(C)C(=O)NCc2ccccn2)c2c(C)c(Cc3ccccc3)c(=O)oc2c1 (stereo unspecified)	11*	11	0	-1	1	2
CCOC(=O)c1ccc(NC(=O)Cn2cc3c(n2)CCC(C)C3)cc1 (stereo unspecified)	13*	3	0	-1	2	5
Cc1cccc(NC(=O)c2oc(=O)c3ccccc3c2-c2ccccc2)c1C	11*	10	1	-3	1	3
Cc1cccc(NC(=O)COC(=O)c2ccc3c(=O)n4c(nc3c2)CCC4)c1	-1	17	0	-3	.	.
COC(=O)c1c(NC(=O)CC2SC(N)=NC2=O)sc2c1CCC(C(C)(C)C)C2 (stereo unspecified)	10*	-1	0	-8	17*	2
CC1CC(C)CN(C(=O)c2cc3ccccc3o2)C1 (stereo unspecified)	-2	-5	-1	-5	.	.
COc1ccc(C=C2SC(=S)N(CCCN3CCOCC3)C2=O)c(OC)c1	15*	7	1	-2	5	21*
CCCCCCN(C(=O)CCCCCN1C(=O)NC(c2ccc(-c3ccccc3)cc2)C(C(=O)OCc2ccccc2)=C1C)C(C(=O)NCCCC)c1ccccn1 (stereo unspecified)	.	.	1	.	.	.
Cc1cc(O)cc(=O)n1-c1ccc(OC(F)F)cc1	.	.	0	.	.	.
Cc1cc(C)nc(CCNC(=O)c2cc(COc3c(C)cccc3C)on2)n1	0	-1	1	-3	.	.
COc1ccc(CNC(=O)[C@@H]2CC=C[C@@H]3CCN(Cc4ccc(Cl)c(Cl)c4)C(=O)[C@@H]32)cc1	18*	1	0	-1	8.8*	3
O=C(NCCOc1ccc(Cl)cc1)C1CCCCC1	-1	2	0	-2	.	.
O=C(NCCN1CCN(c2ccccc2)CC1)C1CCCN(S(=O)(=O)c2cnc[nH]2)C1 (stereo unspecified)	-1	-2	.	-1	.	.
COc1ccc(Cn2c(C)c(C)c(C#N)c2NC(=O)Nc2cccc(Cl)c2)cc1	21*	-7	1	0	3	6
CN1CCc2ccccc2CC1=O	-1	4	0	-6	.	.
COc1ccc(S(=O)(=O)N2CCOCC2)cc1NC(=O)c1ccccc1-c1ccc(C(F)(F)F)cc1	10*	18	-1	1	0	2
CCCCc1nc2sc3c(SCC(=O)NCc4ccco4)ncnc3c2c2c1CCC2	14*	16	3	-4	2	4
O=C(Nc1ccc(C(F)(F)F)cc1-c1ccccc1)c1ccccc1	13*	-5	1	-1	2	4
COc1ccc(OCC(=O)Nc2cccc(NC(=O)COc3ccc(OC)cc3)n2)cc1	13*	1	-2	-12	5	26*
Nc1ccc2nc(-c3ccccc3)[nH]c2c1	-1	12	3	-3	.	.
C=CCN(CC=C)S(=O)(=O)c1ccc(NC(=S)NC(=O)/C=C/c2cccc3ccccc23)cc1	-2	-1	0	-9	.	.
Cc1c(NC(=O)C(c2ccccc2)c2ccccc2)cccc1C(=O)O	0	5	-1	-9	.	.
COc1cc2c(cc1NC(=O)c1cccc([N+](=O)[O-])c1)oc1ccccc12	22*	-23	0	-4	31*	47*
